Measurements as given in ChEMBL document CHEMBL1649438, “Activities of ceftobiprole and other cephalosporins against extracellular and intracellular (THP-1 macrophages and keratinocytes) forms of methicillin-susceptible and methicillin-resistant Staphylococcus aureus” (Antimicrob Agents Chemother, 2009).
Converted amounts (≈) assume the structure as drawn.

Legend:
Staphylococcus aureus [1] = assay: Antimicrobial activity against methicillin-susceptible Staphylococcus aureus ATCC 25923 infected in human keratinocytes assessed as bacterial count per mg of cell protein at low extracellular compound concentration after 24 hrs; assay type: functional
How it was run: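 Primary human skin keratinocytes were grown in defined keratinocyte serum-free medium and infected with S. aureus to 1.5 × 10^6 to 3.0 × 10^6 CFU/mg cell protein. Cells were exposed 24 h to increasing extracellular concentrations. Response was the log10 CFU change from the postphagocytosis inoculum, fitted by a Hill equation with slope 1. Cs is the concentration giving CFU equal to the original inoculum, found by graphical interpolation.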

Staphylococcus aureus [2] = assay: Antimicrobial activity against hospital-acquired vancomycin-intermediate Staphylococcus aureus NRS126 infected in human THP-1 cells assessed as bacterial count per mg of cell protein at high extracellular compound concentration after 24 hrs at pH 7.4; assay type: functional
How it was run: (§1)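 THP-1 macrophages infected as described previously, with a postphagocytosis inoculum of 1.5 × 10⁶ to 3.0 × 10⁶ CFU/mg cell protein. Cells were exposed 24 h to increasing extracellular antibiotic concentrations. Response is the change in log10 CFU/mg protein from the inoculum (n = 3), fitted to a Hill function. E0 and Emax were extrapolated to infinitely low and high concentrations. EC50 and static concentration (graphical interpolation) are expressed as multiples of the broth MIC at pH 5.5 or 7.4.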

Staphylococcus aureus [3] = assay: Antimicrobial activity against hospital-acquired vancomycin-intermediate Staphylococcus aureus NRS126 infected in human THP-1 cells assessed as bacterial count per mg of cell protein at low extracellular compound concentration after 24 hrs; assay type: functional
How it was run: (§2)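 Human THP-1 macrophage-like cells were infected with S. aureus to a postphagocytosis inoculum of 1.5 × 10^6 to 3.0 × 10^6 CFU/mg cell protein. Cells were then exposed 24 h to increasing extracellular antibiotic concentrations. Response was the log10 CFU change per mg protein from the postphagocytosis inoculum, n = 3. A Hill function was fitted on log-transformed axes. E0 and Emax were extrapolated to infinitely low and high concentrations. Cs was read by graphical interpolation. Concentrations were expressed as multiples of the broth MIC at pH 5.5 or pH 7.4.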

Staphylococcus aureus [4] = assay: Antimicrobial activity against Panton-valentine leucocidin-positive community-acquired methicillin-resistant Staphylococcus aureus N4090440 infected in human THP-1 cells assessed as change in bacterial count after 24 hrs at pH 7.4; assay type: functional, organism-based; conditions: N4090440, THP-1, 24 h
How it was run: (§3)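 THP-1 human macrophages infected with S. aureus (postphagocytosis inoculum 1.5 × 10^6 to 3.0 × 10^6 CFU/mg cell protein), then incubated 24 h with increasing extracellular antibiotic concentrations. Change in log10 CFU/mg cell protein from the postphagocytosis inoculum, n = 3. Hill function fitted on log-transformed data. Low-concentration value (E0) and high-concentration value (Emax) are extrapolated. Where a pH is given, concentrations are expressed as multiples of the broth MIC at that pH.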

Staphylococcus aureus [5] = assay: Antimicrobial activity against methicillin-susceptible Staphylococcus aureus ATCC 11632 infected in human THP-1 cells assessed as bacterial count per mg of cell protein at high extracellular compound concentration after 24 hrs at pH 7.4; assay type: functional; how it was run: as §2
Staphylococcus aureus [6] = assay: Antimicrobial activity against methicillin-susceptible Staphylococcus aureus […] infected in human THP-1 cells assessed as bacterial count per mg of cell protein at low extracellular compound concentration after 24 hrs at pH 7.4; assay type: functional; conditions: pooled result: one value given for 6 cell lines, strains, targets or settings; how it was run: as §2
Staphylococcus aureus [7] = assay: Bacteriostatic activity against methicillin-susceptible Staphylococcus aureus NRS52 infected in human THP-1 cells assessed as change in bacterial count after 24 hrs at pH 5.5; assay type: functional; how it was run: as §2
Staphylococcus aureus [8] = assay: Bacteriostatic activity against Panton-valentine leucocidin-positive community-acquired methicillin-resistant Staphylococcus aureus STA 228 infected in human THP-1 cells assessed as change in bacterial count after 24 hrs at pH 5.5; assay type: functional; how it was run: as §1
Staphylococcus aureus [9] = assay: Antimicrobial activity against methicillin-susceptible Staphylococcus aureus […] infected in human THP-1 cells assessed as bacterial count per mg of cell protein at high extracellular compound concentration after 24 hrs at pH 5.5; assay type: functional; how it was run: as §2
Staphylococcus aureus [10] = assay: Antimicrobial activity against Panton-valentine leucocidin-positive community-acquired methicillin-resistant Staphylococcus aureus isolate MEH2225605 infected in human THP-1 cells assessed as change in bacterial count after 24 hrs; assay type: functional, organism-based; conditions: isolate MEH2225605, THP-1, 24 h; how it was run: as §3
Staphylococcus aureus [11] = assay: Bacteriostatic activity against methicillin-susceptible Staphylococcus aureus […] infected in human THP-1 cells assessed as change in bacterial count after 24 hrs at pH 7.4; assay type: functional; how it was run: as §2
Staphylococcus aureus [12] = assay: Antimicrobial activity against hospital-acquired vancomycin-intermediate Staphylococcus aureus NRS18 infected in human THP-1 cells assessed as bacterial count per mg of cell protein at high extracellular compound concentration after 24 hrs at pH 7.4; assay type: functional; how it was run: as §2
Staphylococcus aureus [13] = assay: Antimicrobial activity against hospital-acquired vancomycin-intermediate Staphylococcus aureus NRS18 infected in human THP-1 cells assessed as bacterial count per mg of cell protein at high extracellular compound concentration after 24 hrs at pH 5.5; assay type: functional; how it was run: as §2
Staphylococcus aureus [14] = assay: Antimicrobial activity against methicillin-susceptible Staphylococcus aureus […] infected in human THP-1 cells assessed as change in bacterial count after 24 hrs at pH 7.4; assay type: functional, organism-based; conditions: THP-1, 24 h; how it was run: as §1
Staphylococcus aureus [15] = assay: Antimicrobial activity against methicillin-susceptible Staphylococcus aureus ATCC 11632 infected in human THP-1 cells assessed as change in bacterial count after 24 hrs at pH 5.5; assay type: functional, organism-based; conditions: ATCC 11632, THP-1, 24 h; how it was run: as §1
Staphylococcus aureus [16] = assay: Antimicrobial activity against hospital-acquired vancomycin-intermediate Staphylococcus aureus NRS126 infected in human THP-1 cells assessed as bacterial count per mg of cell protein at low extracellular compound concentration after 24 hrs at pH 7.4; assay type: functional; how it was run: as §1
Staphylococcus aureus [17] = assay: Antimicrobial activity against hospital-acquired vancomycin-intermediate Staphylococcus aureus NRS126 infected in human THP-1 cells assessed as bacterial count per mg of cell protein at high extracellular compound concentration after 24 hrs; assay type: functional; how it was run: as §2
Staphylococcus aureus [18] = assay: Antimicrobial activity against methicillin-susceptible Staphylococcus aureus […] infected in human THP-1 cells assessed as bacterial count per mg of cell protein at low extracellular compound concentration after 24 hrs; assay type: functional; how it was run: as §2
Staphylococcus aureus [19] = assay: Antimicrobial activity against methicillin-susceptible Staphylococcus aureus NRS52 infected in human THP-1 cells assessed as bacterial count per mg of cell protein at high extracellular compound concentration after 24 hrs at pH 5.5; assay type: functional; how it was run: as §2
Staphylococcus aureus [20] = assay: Antimicrobial activity against hospital-acquired vancomycin-intermediate Staphylococcus aureus NRS18 infected in human THP-1 cells assessed as change in bacterial count after 24 hrs; assay type: functional, organism-based; conditions: NRS18, THP-1, 24 h; how it was run: as §1
Staphylococcus aureus [21] = assay: Bacteriostatic activity against hospital-acquired vancomycin-intermediate Staphylococcus aureus NRS126 infected in human THP-1 cells assessed as change in bacterial count after 24 hrs at pH 7.4; assay type: functional; how it was run: as §1
Staphylococcus aureus [22] = assay: Antimicrobial activity against Panton-valentine leucocidin-positive community-acquired methicillin-resistant Staphylococcus aureus N4090440 infected in human THP-1 cells assessed as change in bacterial count after 24 hrs at pH 5.5; assay type: functional, organism-based; conditions: N4090440, THP-1, 24 h; how it was run: as §3
Staphylococcus aureus [23] = assay: Antimicrobial activity against Panton-valentine leucocidin-positive community-acquired methicillin-resistant Staphylococcus aureus NRS192 infected in human THP-1 cells assessed as bacterial count per mg of cell protein at low extracellular compound concentration after 24 hrs at pH 7.4; assay type: functional; conditions: pooled result: one value given for 6 cell lines, strains, targets or settings; how it was run: as §3

Nc1nc(/C(=N/O)C(=O)N[C@@H]2C(=O)N3C(C(=O)O)=C(/C=C4\CCN([C@@H]5CCNC5)C4=O)CS[C@H]23)ns1 [CEFTOBIPROLE]
log10cfu (Staphylococcus aureus [1]): 2.48
log10cfu (Staphylococcus aureus [2]): -0.99
log10cfu (Staphylococcus aureus [3]): 3.02
EC50 (Staphylococcus aureus [4]): 0.33 ×MIC
log10cfu (Staphylococcus aureus [5]): -1.04
log10cfu (Staphylococcus aureus [6]): 3.06
Activity (Staphylococcus aureus [7]): 1.19 × MIC
Activity (Staphylococcus aureus [8]): 1.45 × MIC
log10cfu (Staphylococcus aureus [9]): 1.04
EC50 (Staphylococcus aureus [10]): 0.82 mg/L (≈ 1.53 µM)
Activity (Staphylococcus aureus [11]): 0.6 × MIC
log10cfu (Staphylococcus aureus [12]): -0.99
log10cfu (Staphylococcus aureus [13]): 1.01
EC50 (Staphylococcus aureus [14]): 0.2 × MIC
EC50 (Staphylococcus aureus [15]): 0.41 × MIC
log10cfu (Staphylococcus aureus [16]): 2.6
log10cfu (Staphylococcus aureus [17]): -1.21
log10cfu (Staphylococcus aureus [18]): 3.49
log10cfu (Staphylococcus aureus [19]): 1.04
EC50 (Staphylococcus aureus [20]): 0.26 mg/L (≈ 0.486 µM)
Activity (Staphylococcus aureus [21]): 0.74 ×MIC
EC50 (Staphylococcus aureus [22]): 0.54 × MIC
log10cfu (Staphylococcus aureus [23]): 2.74
